Experimental data as given in PMC9283309 (Journal of medicinal chemistry, 2022).
Blank lines part the entries; values can stand above or below the compound they belong to.

Experiments:
[1] = tested on: adaptive immune response (CD4- and CD-8 dependent responses); test: In vivo adjuvant activity on co-administration with OVA; parameters: species or system C57BL/6J mice; conditions: i.m. with OVA, 10 mg/kg
[2] = tested on: murine melanoma (B16-OVA); conditions: combination with checkpoint inhibitor anti-PD-L1, diprovocim/OVA i.m.; cited from earlier work
[3] = tested on: OVA-specific IgG, IgG1, IgG2b; test: Antibody response assay: serum OVA-specific IgG, IgG1, IgG2b by ELISA; type: in vivo, C57BL/6J mice; conditions: 14 days after a single immunization, i.m. with OVA, 10 mg/kg
In short: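 Female 8-week C57BL/6J mice (ca. 20 g) injected i.m. on day 0 with 100 μg OVA (5 mg/kg) plus 200 μg (10 mg/kg) test compound in DMSO:Tween 80:saline (1:1:8); serum taken day 14. ELISA: plates coated with 5 μg/mL OVA overnight at 4 °C, blocked 1% BSA 1 h, serum (diluted in 1% BSA) 2 h, HRP anti-mouse IgG/IgG1/IgG2b 1 h RT, TMB, A450.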

[4] = co-administered i.m. with ovalbumin (OVA); cited from earlier work
[5] = biological target: mTLR1/TLR2 (Mus musculus, UniProt Q9EPQ1+Q9QUN7); type: cell-based, mouse (C57BL/6J); conditions: mouse macrophages; for murine efficacy/activity in words: compared with diprovocim-1
[6] = biological target: hTLR1/TLR2 (Homo sapiens, UniProt O60603+Q15399); test: Stimulated release of TNF-α from differentiated THP-1 cells; type: cell-based; conditions: text comment on Figure 3 data, compared with diprovocim-1
[7] = biological target: TLR1 (Homo sapiens, UniProt O60603+Q15399); type: cell-based; conditions: 5 nM; anti-TLR1 20 μg/mL, 1 h pretreatment
In short: (§1)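 THP-1 cells PMA-differentiated (100 nM, 24 h) then rested 24 h in fresh RPMI/10% FBS. Cells pretreated 1 h with neutralizing anti-TLR1, anti-TLR2 or anti-TLR6 (20 μg/mL) before stimulation with 5 nM test compound; no-antibody wells as control. TNF-α release was the read-out.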

[8] = tested on: TLR4; type: cell-based, mouse; conditions: 500 nM, diprovocim-X versus diprovocim-1
[9] = biological target: TLR2 (Homo sapiens, UniProt O60603+Q15399); type: cell-based; conditions: 5 nM; anti-TLR2 20 μg/mL, 1 h pretreatment
In short: as §1

mTLR1/TLR2, sequence (Q9EPQ1 26-795): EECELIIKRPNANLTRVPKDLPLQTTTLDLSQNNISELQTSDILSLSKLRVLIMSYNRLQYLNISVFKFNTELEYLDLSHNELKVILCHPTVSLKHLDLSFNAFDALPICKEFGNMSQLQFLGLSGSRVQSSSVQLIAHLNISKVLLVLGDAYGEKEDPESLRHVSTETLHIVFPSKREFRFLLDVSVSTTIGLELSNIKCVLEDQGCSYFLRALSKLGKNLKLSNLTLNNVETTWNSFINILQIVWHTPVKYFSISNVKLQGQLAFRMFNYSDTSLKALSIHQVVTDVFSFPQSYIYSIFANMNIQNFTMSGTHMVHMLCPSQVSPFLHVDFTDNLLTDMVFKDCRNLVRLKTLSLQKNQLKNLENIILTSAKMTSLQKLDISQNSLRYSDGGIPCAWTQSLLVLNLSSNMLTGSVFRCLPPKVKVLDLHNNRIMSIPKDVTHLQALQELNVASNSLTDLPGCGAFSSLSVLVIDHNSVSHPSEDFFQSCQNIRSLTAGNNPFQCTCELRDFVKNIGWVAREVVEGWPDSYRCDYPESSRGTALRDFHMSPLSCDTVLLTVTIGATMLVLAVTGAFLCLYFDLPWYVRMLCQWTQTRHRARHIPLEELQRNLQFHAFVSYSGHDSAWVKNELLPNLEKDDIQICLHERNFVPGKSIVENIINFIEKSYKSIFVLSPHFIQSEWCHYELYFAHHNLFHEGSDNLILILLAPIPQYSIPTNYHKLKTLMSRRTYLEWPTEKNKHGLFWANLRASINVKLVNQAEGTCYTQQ
mTLR1/TLR2, sequence (Q9QUN7 25-784): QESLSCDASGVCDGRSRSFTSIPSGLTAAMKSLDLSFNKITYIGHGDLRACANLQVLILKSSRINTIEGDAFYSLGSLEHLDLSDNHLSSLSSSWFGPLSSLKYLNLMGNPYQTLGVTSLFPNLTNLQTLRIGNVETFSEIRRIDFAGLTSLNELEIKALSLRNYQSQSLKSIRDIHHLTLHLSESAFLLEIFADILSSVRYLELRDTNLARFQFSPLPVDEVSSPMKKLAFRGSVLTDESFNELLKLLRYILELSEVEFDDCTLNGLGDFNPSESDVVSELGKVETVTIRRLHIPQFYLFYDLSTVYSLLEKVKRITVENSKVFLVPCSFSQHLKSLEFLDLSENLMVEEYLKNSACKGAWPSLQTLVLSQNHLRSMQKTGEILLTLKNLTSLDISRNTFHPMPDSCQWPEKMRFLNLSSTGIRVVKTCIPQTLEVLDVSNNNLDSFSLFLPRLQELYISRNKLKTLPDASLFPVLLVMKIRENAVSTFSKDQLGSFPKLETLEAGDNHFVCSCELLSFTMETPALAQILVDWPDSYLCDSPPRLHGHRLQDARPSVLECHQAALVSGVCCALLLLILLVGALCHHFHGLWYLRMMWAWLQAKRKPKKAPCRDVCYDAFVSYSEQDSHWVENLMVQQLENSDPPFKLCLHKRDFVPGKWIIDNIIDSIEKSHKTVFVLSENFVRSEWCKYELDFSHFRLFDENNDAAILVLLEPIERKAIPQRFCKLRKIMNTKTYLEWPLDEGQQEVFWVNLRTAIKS
hTLR1/TLR2, sequence (Q15399 25-786): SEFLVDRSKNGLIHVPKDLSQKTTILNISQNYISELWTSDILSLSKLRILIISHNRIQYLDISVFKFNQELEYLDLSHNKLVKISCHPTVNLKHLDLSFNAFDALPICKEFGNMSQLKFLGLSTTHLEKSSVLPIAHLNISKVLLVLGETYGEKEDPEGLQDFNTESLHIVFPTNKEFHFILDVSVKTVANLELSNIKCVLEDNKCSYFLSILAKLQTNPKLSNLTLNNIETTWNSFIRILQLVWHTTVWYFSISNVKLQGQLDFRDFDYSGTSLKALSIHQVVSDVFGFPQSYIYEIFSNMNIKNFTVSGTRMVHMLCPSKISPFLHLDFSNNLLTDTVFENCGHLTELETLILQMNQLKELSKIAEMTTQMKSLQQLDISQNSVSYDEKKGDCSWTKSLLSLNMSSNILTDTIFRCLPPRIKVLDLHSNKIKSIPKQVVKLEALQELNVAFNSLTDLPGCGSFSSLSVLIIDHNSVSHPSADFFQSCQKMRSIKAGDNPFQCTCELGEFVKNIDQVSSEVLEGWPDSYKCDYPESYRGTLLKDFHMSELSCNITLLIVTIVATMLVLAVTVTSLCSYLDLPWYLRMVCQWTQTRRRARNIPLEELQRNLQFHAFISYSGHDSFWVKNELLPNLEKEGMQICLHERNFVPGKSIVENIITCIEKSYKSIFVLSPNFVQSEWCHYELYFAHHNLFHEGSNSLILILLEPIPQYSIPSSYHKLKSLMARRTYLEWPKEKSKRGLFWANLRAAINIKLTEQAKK
hTLR1/TLR2, sequence (O60603 21-784): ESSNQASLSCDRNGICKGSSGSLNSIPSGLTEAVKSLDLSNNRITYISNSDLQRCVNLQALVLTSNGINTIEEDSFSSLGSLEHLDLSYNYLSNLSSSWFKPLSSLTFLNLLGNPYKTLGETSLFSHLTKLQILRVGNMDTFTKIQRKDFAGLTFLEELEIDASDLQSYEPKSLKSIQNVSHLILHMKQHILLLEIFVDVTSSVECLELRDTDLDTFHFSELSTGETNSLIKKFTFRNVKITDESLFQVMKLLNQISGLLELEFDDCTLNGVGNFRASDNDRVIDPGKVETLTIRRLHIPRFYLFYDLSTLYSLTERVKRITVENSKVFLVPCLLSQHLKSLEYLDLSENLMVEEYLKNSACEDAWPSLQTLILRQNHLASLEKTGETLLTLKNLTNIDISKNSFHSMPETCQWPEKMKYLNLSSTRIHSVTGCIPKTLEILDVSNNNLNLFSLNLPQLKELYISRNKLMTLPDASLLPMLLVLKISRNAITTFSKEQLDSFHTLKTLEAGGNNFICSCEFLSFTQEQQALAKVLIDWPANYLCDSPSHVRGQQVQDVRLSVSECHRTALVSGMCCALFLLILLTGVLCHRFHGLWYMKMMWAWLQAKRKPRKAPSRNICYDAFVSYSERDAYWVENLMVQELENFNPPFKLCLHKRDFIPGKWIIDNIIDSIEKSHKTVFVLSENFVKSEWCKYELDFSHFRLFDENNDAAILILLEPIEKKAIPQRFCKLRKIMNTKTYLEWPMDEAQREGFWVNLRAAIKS
TLR1, sequence (Q15399 25-786): as the sequence (Q15399 25-786) above
TLR1, sequence (O60603 21-784): as the sequence (O60603 21-784) above
TLR2, sequence (O60603 21-784): as above
TLR2, sequence (Q15399 25-786): as the sequence (Q15399 25-786) above

Structure (SMILES): O=C(N[C@H]1C[C@@H]1c1ccccc1)[C@@H]1CN(C(=O)c2ccc(C(=O)N3C[C@@H](C(=O)N[C@H]4C[C@@H]4c4ccccc4)[C@H](C(=O)N[C@H]4C[C@@H]4c4ccccc4)C3)cc2)C[C@H]1C(=O)N[C@H]1C[C@@H]1c1ccccc1 [compound 1]
adjuvant activity in mice [1]: comparable adjuvant activity
tumor response, B16-OVA [2]: eradicated tumors
OVA-specific circulating antibodies (IgG, IgG1, IgG2b) [3]: strong responses
adjuvant activity in mice [4]: effective adjuvant

Structure (SMILES): CC(C)(C)OC(=O)NCCCCCCCCCCCCNC(=O)[C@@H]1CN(C(=O)c2ccc(C(=O)N3C[C@@H](C(=O)N[C@H]4C[C@@H]4c4ccccc4)[C@H](C(=O)N[C@H]4C[C@@H]4c4ccccc4)C3)cc2)C[C@H]1C(=O)N[C@H]1C[C@@H]1c1ccccc1 [compound 17, tert-Butyl (12-((3S,4S)-1-(4-((3S,4S)-3,4-bis(((1S,2R)-2-phenylcyclopropyl)carbamoyl)-pyrrolidine-1-carbonyl)benzoyl)-4-(((1S,2R)-2-phenylcyclopropyl)carbamoyl)pyrrolidine-3-carboxamido)dodecyl)carbamate]
murine efficacy/activity in words [5]: did not display this increased or improved murine activity

Structure (SMILES): C#CCCCCCCCCCCCCNC(=O)[C@@H]1CN(C(=O)c2ccc(C(=O)N3C[C@@H](C(=O)N[C@H]4C[C@@H]4c4ccccc4)[C@H](C(=O)N[C@H]4C[C@@H]4c4ccccc4)C3)cc2)C[C@H]1C(=O)N[C@H]1C[C@@H]1c1ccccc1 [compound 19, (3S,4S)-1-(4-((3S,4S)-3,4-Bis(((1S,2R)-2-phenylcyclopropyl)carbamoyl)pyrrolidine-1-carbonyl)-benzoyl)-N^3-((1S,2R)-2-phenylcyclopropyl)-N^4-(tetradec-13-yn-1-yl)pyrrolidine-3,4-dicarboxamide]
response efficacy in words [6]: small improvement in the response efficacy

murine efficacy/activity in words [5]: substantial increase in efficacy
Structure (SMILES): O=C(NCCCCCCCCc1ccc(O)cc1)[C@@H]1CN(C(=O)c2ccc(C(=O)N3C[C@@H](C(=O)N[C@H]4C[C@@H]4c4ccccc4)[C@H](C(=O)N[C@H]4C[C@@H]4c4ccccc4)C3)cc2)C[C@H]1C(=O)N[C@H]1C[C@@H]1c1ccccc1 [compound 26, (3S,4S)-1-(4-((3S,4S)-3,4-Bis(((1S,2R)-2-phenylcyclopropyl)carbamoyl)pyrrolidine-1-carbonyl)-benzoyl)-N^3-(8-(4-hydroxyphenyl)octyl)-N^4-((1S,2R)-2-phenylcyclopropyl)pyrrolidine-3,4-dicarboxamide]

murine efficacy/activity in words [5]: substantial increase in efficacy
Structure (SMILES): Nc1ccc(CCCCCCCCNC(=O)[C@@H]2CN(C(=O)c3ccc(C(=O)N4C[C@@H](C(=O)N[C@H]5C[C@@H]5c5ccccc5)[C@H](C(=O)N[C@H]5C[C@@H]5c5ccccc5)C4)cc3)C[C@H]2C(=O)N[C@H]2C[C@@H]2c2ccccc2)cc1 [compound 27, (3S,4S)-N^3-(8-(4-Aminophenyl)octyl)-1-(4-((3S,4S)-3,4-bis(((1S,2R)-2-phenylcyclopropyl)-carbamoyl)pyrrolidine-1-carbonyl)benzoyl)-N^4-((1S,2R)-2-phenylcyclopropyl)pyrrolidine-3,4-dicarboxamide]

Structure (SMILES): CC(C)(C)OC(=O)NCC(=O)OCCCCCCCCCCCCNC(=O)[C@@H]1CN(C(=O)c2ccc(C(=O)N3C[C@@H](C(=O)N[C@H]4C[C@@H]4c4ccccc4)[C@H](C(=O)N[C@H]4C[C@@H]4c4ccccc4)C3)cc2)C[C@H]1C(=O)N[C@H]1C[C@@H]1c1ccccc1 [compound 35, 12-((3S,4S)-1-(4-((3S,4S)-3,4-Bis(((1S,2R)-2-phenylcyclopropyl)carbamoyl)-pyrrolidine-1-carbonyl)benzoyl)-4-(((1S,2R)-2-phenylcyclopropyl)carbamoyl)-pyrrolidine-3-carboxamido)dodecyl-2-((tert-butoxycarbonyl)amino)acetate]
adjuvant activity in mice [1]: matching or surpassing the in vivo activity of diprovocim-1
dependence of TNF-α release on TLR1 [7]: dependent
OVA-specific circulating antibodies (IgG, IgG1, IgG2b) [3]: strong responses
fold more active than diprovocim-1 ([5]; EC50 compared with diprovocim-1): 2 fold
efficacy as a TNF inducer in mouse macrophage cultures [8]: greater efficacy
dependence of TNF-α release on TLR2 [9]: dependent

murine efficacy/activity in words [5]: modest increase in the efficacy
Structure (SMILES): CC(C)(C)OC(=O)NCCOCCOCCOCCOCCC(=O)OCCCCCCCCCCCCNC(=O)[C@@H]1CN(C(=O)c2ccc(C(=O)N3C[C@@H](C(=O)N[C@H]4C[C@@H]4c4ccccc4)[C@H](C(=O)N[C@H]4C[C@@H]4c4ccccc4)C3)cc2)C[C@H]1C(=O)N[C@H]1C[C@@H]1c1ccccc1 [compound 55, 12-((3S,4S)-1-(4-((3S,4S)-3,4-Bis(((1S,2R)-2-phenylcyclopropyl)carbamoyl)pyrrolidine-1-carbonyl)benzoyl)-4-(((1S,2R)-2-phenylcyclopropyl)carbamoyl)pyrrolidine-3-carboxamido)-dodecyl 2,2-dimethyl-4-oxo-3,8,11,14,17-pentaoxa-5-azaicosan-20-oate]
